Assay results reported in ChEMBL document CHEMBL1926607 (J Med Chem, 2011).
Activity calls are given as the source filed them. The calls are words filed in the database; no cut-off is given here.

Experiments:
[1] = target: T1, 5-hydroxytryptamine receptor 1A (Rattus norvegicus, UniProt P19327); assay: Displacement of [3H]-8-OH-DPAT from 5-HT1A receptor in Sprague-Dawley albinus rat cerebral cortex membranes after 15 mins; type: cell membranes, Membrane
T1 sequence (P19327 whole entry): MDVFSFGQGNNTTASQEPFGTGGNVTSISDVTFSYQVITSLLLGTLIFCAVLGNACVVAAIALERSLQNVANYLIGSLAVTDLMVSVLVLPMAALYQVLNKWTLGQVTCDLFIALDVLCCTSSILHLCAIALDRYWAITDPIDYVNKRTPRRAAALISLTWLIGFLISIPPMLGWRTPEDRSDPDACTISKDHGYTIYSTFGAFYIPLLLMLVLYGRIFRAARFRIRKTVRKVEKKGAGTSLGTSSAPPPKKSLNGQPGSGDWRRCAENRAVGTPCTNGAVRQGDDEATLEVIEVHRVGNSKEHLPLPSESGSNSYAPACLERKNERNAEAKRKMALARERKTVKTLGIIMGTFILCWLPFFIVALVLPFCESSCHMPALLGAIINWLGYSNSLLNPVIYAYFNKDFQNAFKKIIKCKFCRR

[2] = target: T2, 5-hydroxytryptamine receptor 1A (Homo sapiens) (UniProt P08908); assay: Partial agonist activity at human 5HT1A receptor expressed in human HeLa cells assessed as inhibition of forskolin-stimulated cAMP production pretreated 20 mins before forskolin challenge measured after 2 hrs by RIA; type: functional, cell-based
T2 sequence (whole entry): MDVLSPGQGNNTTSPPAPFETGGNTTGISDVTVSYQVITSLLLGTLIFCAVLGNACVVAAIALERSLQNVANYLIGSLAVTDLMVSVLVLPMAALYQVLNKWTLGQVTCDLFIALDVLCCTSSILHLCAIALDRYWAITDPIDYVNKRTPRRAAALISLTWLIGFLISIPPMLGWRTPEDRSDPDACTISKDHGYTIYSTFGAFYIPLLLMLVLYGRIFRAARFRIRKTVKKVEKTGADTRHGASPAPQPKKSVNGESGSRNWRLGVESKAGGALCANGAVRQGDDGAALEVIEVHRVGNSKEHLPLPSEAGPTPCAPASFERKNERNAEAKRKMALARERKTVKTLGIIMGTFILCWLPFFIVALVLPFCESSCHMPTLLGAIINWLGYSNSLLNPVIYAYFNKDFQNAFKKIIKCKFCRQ
Procedure, shortened: (§1)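 HeLa cells stably expressing the h5-HT1AR, grown in DMEM with 2 mM glutamine, 1 mM pyruvate and 10% heat-inactivated FCS, and used after 2–3 days at about 7.5 × 10^4 cells/well. After a PBS wash, cells were incubated 10 min in PBS with 0.5 mM isobutylmethylxanthine and 10 μM forskolin, with or without compound. The reaction was stopped with ice-cold ethanol, extracted 2 h and lyophilized; cAMP was measured by RIA.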

[3] = target: T2, 5-hydroxytryptamine receptor 1A (Homo sapiens); assay: Agonist activity at human 5HT1A receptor expressed in human HeLa cells assessed as inhibition of forskolin-stimulated cAMP production pretreated 20 mins before forskolin challenge measured after 2 hrs by RIA relative to control; type: functional, cell-based
[4] = target: 5-hydroxytryptamine receptor 2A (Rattus norvegicus, UniProt P14842); assay: Displacement of [3H]ketanserin from 5HT2A receptor in Sprague-Dawley albinus rat frontal cortex membranes after 15 mins; type: cell membranes, Membrane
5-hydroxytryptamine receptor 2A, sequence (P14842 whole entry): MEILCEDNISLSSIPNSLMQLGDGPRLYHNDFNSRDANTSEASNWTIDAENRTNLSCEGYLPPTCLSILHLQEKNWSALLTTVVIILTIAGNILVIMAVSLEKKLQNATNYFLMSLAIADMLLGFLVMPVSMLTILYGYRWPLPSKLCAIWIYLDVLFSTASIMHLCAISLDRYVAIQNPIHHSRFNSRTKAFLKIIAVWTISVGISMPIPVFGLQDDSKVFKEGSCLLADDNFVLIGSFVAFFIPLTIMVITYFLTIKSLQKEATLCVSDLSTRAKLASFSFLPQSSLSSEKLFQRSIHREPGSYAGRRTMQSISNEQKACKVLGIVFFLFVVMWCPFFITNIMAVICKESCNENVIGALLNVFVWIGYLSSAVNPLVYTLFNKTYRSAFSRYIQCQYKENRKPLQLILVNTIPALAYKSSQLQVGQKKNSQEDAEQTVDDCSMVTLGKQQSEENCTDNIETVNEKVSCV
Procedure, shortened: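 Rat frontal cortex membranes (male Sprague–Dawley, 180–200 g). Nonspecific binding was set with 1 μM cinanserin.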

[5] = target: T3, 5-hydroxytryptamine receptor 1A (Homo sapiens, UniProt P08908); assay: Agonist activity at human 5HT1A receptor expressed in human HeLa cells assessed as inhibition of forskolin-stimulated cAMP production […] measured after 2 hrs by RIA; type: functional, cell-based; procedure, shortened: as §1
T3 sequence (P08908 whole entry): T2 sequence (whole entry)

[6] = Neuroprotective activity in Wistar rat hippocampi primary neuronal cells assessed as protection against serum-deprivation induced cell death at 1 uM after 24 hrs by MTT assay; type: functional, Hippocampus, Primary neuron
Procedure, shortened: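 Mixed neuron-glia cultures from E18 Wistar rat hippocampi (Neurobasal plus 10% FCS), used at 11 days in vitro. Medium replaced by saline to withdraw serum; cells held 24 h with compound. Cell survival measured by MTT reduction, expressed as % protection.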

[7] = Neuroprotective activity in Wistar rat hippocampi primary neuronal cells assessed as protection against oxygen-glucose deprivation induced cell death at 1 uM after 18 hrs by MTT assay; type: functional, Hippocampus, Primary neuron
[8] = Neuroprotective activity in Wistar rat hippocampi primary neuronal cells assessed as protection against glutamate-induced cell death at 1 uM treated 30 min before glutamate challenge measured after 22 hrs by MTT assay; type: functional, Hippocampus, Primary neuron
Procedure, shortened: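 E18 fetal Wistar rat hippocampal neurons in neuron-enriched culture (Neurobasal, 2% B27, poly-L-lysine), used at 11 days in vitro. Compound added 30 min before 1 mM glutamate, exposure 22 h. Survival by MTT (mitochondrial dehydrogenase) read-out, reported as % protection.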

Compound	Ki [1] [nM]	Emax [3] [%]	Ki [4] [nM]	also measured
O=C1C2CCCCN2C(=O)N1CCCCNCC1CCc2ccccc2O1 (stereo not given)	2.4	77.9	> 1000	Activity [2]: Active
O=C1C2CCCN2C(=O)N1CCCCNCc1ccc2ccccc2n1 (stereo not given)	8.3	75.8	> 1000	Activity [2]: Active
O=C1C2CCCN2C(=O)N1CCCCCCCCNCC1CCc2ccccc2O1 (stereo not given)	87.6			
O=C1C2CCCN2C(=O)N1C/C=C/CNCC1CCc2ccccc2O1 (stereo not given)	27		> 1000	
O=C1C2CCCN2C(=O)N1CCCCNCc1ccccn1 (stereo not given)	> 1000			
O=C1C2CCCN2C(=O)N1CCCCNCc1ccc2ccccc2c1 (stereo not given)	49		> 1000	
O=C1C2CCCN2C(=O)N1CCCCNCCc1ccccc1 (stereo not given)	> 1000			
O=C1CSC(=O)N1CCCCCCNCC1CCc2ccccc2O1 (stereo not given)		87	> 1000	EC50 [5]: 19.9 nM
O=C1C2CCCN2C(=O)N1C/C=C\CNCC1CCc2ccccc2O1 (stereo not given)	114			
CCCN(CCC)C1CCc2cccc(O)c2C1 (stereo not given) [8-OH-DPAT]				Activity [6]: 44%; Activity [7]: 54%; Activity [8]: 37%
O=C1C2CCCN2C(=O)N1CCCCCCNCC1CCc2ccccc2O1 (stereo not given)	5.9	91.2	> 1000	EC50 [5]: 21.8 nM
O=C1C2CCCN2C(=O)N1CCCCNCCc1ccccn1 (stereo not given)	> 1000			
O=C1C2CCCN2C(=O)N1CCCCNCc1cccs1 (stereo not given)	> 1000			
O=C1C2CSCN2C(=O)N1CCCCNCC1CCc2ccccc2O1 (stereo not given)	13	89.3	> 1000	
O=C1C2CCCN2C(=O)N1CCCNCC1CCc2ccccc2O1 (stereo not given)	8.2	94.3	> 1000	EC50 [5]: 23.3 nM
